Results published in PMC12008863 (Journal of Translational Medicine, 2025).

Legend:
[1] = tested on: HIF-1α; assay: Western blot of rat retina; assay type: in vivo, rat (Sprague–Dawley); conditions: intravitreal AAV9, n = 3; Fig. S13B
How it was run: (§1)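 STZ-diabetic male Sprague–Dawley rats (6–8 weeks) were given intravitreal AAV9 (5 μL, 1 × 10^12 vg/mL) every 8 weeks, with saline controls. Retinal protein was extracted in RIPA with protease and phosphatase inhibitors, run on 10% SDS–PAGE and transferred to PVDF. Membranes were blocked in 5% skimmed milk, probed with primary then secondary antibody, and developed by ECL.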

[2] = tested on: p-mTOR; assay: Western blot of rat retinal tissue; assay type: in vivo, rat (Sprague–Dawley); conditions: increased by STZ; intravitreal AAV9, n = 3; Fig. 8G
[3] = tested on: VEGFA; assay: Western blot of rat retina; assay type: in vivo, rat (Sprague–Dawley); conditions: intravitreal AAV9, n = 3; Fig. S13C
How it was run: as §1

[4] = tested on: VEGFA; assay: Immunohistochemistry of rat retina; assay type: in vivo, rat (Sprague–Dawley); conditions: intravitreal AAV9, 16 weeks, n = 3; Fig. 6E
How it was run: (§2)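 Male Sprague–Dawley rats, 6–8 weeks old, with STZ-induced diabetic retinopathy. Under intraperitoneal ketamine (80 μg/g) and xylazine (4 μg/g), rats received 5 μL intravitreal AAV9 (1 × 10^12 vg/mL) carrying the test sequence every 8 weeks; saline as control; n = 8 rats per group. At 16 weeks, eyes were paraffin-embedded, cut at 5 μm and immunostained. Relative positivity ratio scored; mean ± SD.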

[5] = tested on: p-AKT; assay: Western blot of rat retinal tissue; assay type: in vivo, rat (Sprague–Dawley); conditions: increased by STZ; intravitreal AAV9, n = 3; Fig. 8F
[6] = tested on: STAT4; assay: Western blot of rat retinal tissue; assay type: in vivo, rat (Sprague–Dawley); conditions: increased by STZ; intravitreal AAV9, n = 3; Fig. 8C
[7] = tested on: fibronectin; assay: Immunohistochemistry of rat retina; assay type: in vivo, rat (Sprague–Dawley); conditions: vs STZ and STZ + NC; intravitreal AAV9, 16 weeks, n = 3; Fig. 6B
How it was run: (§3)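 In the STZ-induced DR model in male SD rats, animals received intravitreal AAV9 (5 μL, 1 × 10^12 vg/mL, every 8 weeks; saline control; n = 8/group). At 16 weeks, eyeballs were paraffin-embedded and cut at 5 μm. Immunohistochemistry for fibronectin or PCNA followed, with relative positivity ratio quantified; n = 3.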

[8] = tested on: PCNA; assay: Immunohistochemistry of rat retina; assay type: in vivo, rat (Sprague–Dawley); conditions: vs STZ and STZ + NC; intravitreal AAV9, 16 weeks, n = 3; Fig. 6C
How it was run: as §3

[9] = tested on: p-STAT4; assay: Western blot of rat retinal tissue; assay type: in vivo, rat (Sprague–Dawley); conditions: increased by STZ; intravitreal AAV9, n = 3; Fig. 8C
[10] = tested on: HIF-1α; assay: Immunohistochemistry of rat retina; assay type: in vivo, rat (Sprague–Dawley); conditions: intravitreal AAV9, 16 weeks, n = 3; Fig. 6D
How it was run: as §2

[11] = tested on: FBXW7; assay: Western blot of rat retinal tissue; assay type: in vivo, rat (Sprague–Dawley); conditions: decreased by STZ; intravitreal AAV9, n = 3; Fig. 8D
[12] = tested on: rno-miR-223-3p; assay: qPCR in rat retina; assay type: in vivo, rat (Sprague–Dawley); conditions: increased by STZ; intravitreal AAV9, n = 3; Fig. 8A
[13] = tested on: Notch 1; assay: Western blot of rat retinal tissue; assay type: in vivo, rat (Sprague–Dawley); conditions: increased by STZ; intravitreal AAV9, n = 3; Fig. 8E
[14] = Kidney and liver pathological indexes; assay type: in vivo, rat (Sprague–Dawley); conditions: serum, STZ rats (raised vs normal), intravitreal AAV9
How it was run: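 STZ-diabetic male SD rats were given intravitreal AAV9 every 8 weeks (5 μL, 1 × 10^12 vg/mL) or saline. Serum ALT, AST and ALP activities and BUN and creatinine concentrations were measured on an automatic biochemical analyzer.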

[15] = tested on: hRECs; assay: EdU DNA synthesis assay; assay type: cell-based, human; conditions: high glucose (25 mM), 1 μM, n = 5; Fig. 2A, B
How it was run: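 hRECs (passages 5–6; 3000 cells/mL) were kept in 25 mM glucose medium with 1 μM test peptide or TTR homotetramer, with low-glucose and mannitol controls. DNA synthesis was detected with an EdU labeling kit by confocal imaging, nuclei counterstained with Hoechst 33342; n = 5.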

[16] = tested on: p-STAT4; assay: Western blot in hRECs; assay type: cell-based, human; conditions: high glucose (increased by HG), 1 μM, n = 3; Fig. 4D, E
How it was run: (§4)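 hRECs (passages 5–6; 3000 cells/mL) were cultured 120 h in 5.5 mM glucose, 25 mM glucose or mannitol control medium, with 1 μM test peptide or TTR homotetramer added to high glucose. Lysis was in RIPA with protease/phosphatase inhibitors. Lysates were resolved on 10% SDS–PAGE, transferred to PVDF, blocked in 5% milk, probed and developed by ECL.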

[17] = tested on: hnRNPA2B1; conditions: ref [33], [34]; cited from earlier work
[18] = tested on: hRECs; assay: Tube formation assay; assay type: cell-based, human; conditions: high glucose, 1 μM, basement membrane matrix, 4 h, n = 5; Fig. 3D, E
How it was run: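 hRECs (passages 5–6) in 25 mM glucose medium with 1 μM test peptide or TTR homotetramer, plus low-glucose and mannitol osmotic controls, were plated on basement membrane matrix. Tube formation was then assessed.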

[19] = tested on: VEGFA; assay: Western blot in hRECs; assay type: cell-based, human; conditions: high glucose (enhanced by HG), n = 3; Fig. S8A, C
[20] = tested on: FBXW7; assay: Western blot in hRECs; assay type: cell-based, human; conditions: high glucose (decreased by HG), 1 μM, n = 3; Fig. 4D, F
How it was run: as §4

[21] = tested on: hRECs; assay: Cell entry and localization in hRECs; assay type: cell-based, human; conditions: 1 μM, 2 h incubation, HG medium, 37 °C; confocal microscopy; Fig. 1D
How it was run: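 Passage-6 hRECs spent 24 h in high-glucose medium at 37 °C, then 2 h with 1 μM test peptide, TTR homotetramer or scrambled peptide. Cells were PBS-washed, fixed (4% PFA, 20 min), permeabilized (0.1% Triton X-100) and stained overnight at 4 °C with anti-hnRNPA2B1, anti-TTR or anti-His-tag. Alexa Fluor 488/594 secondaries and Hoechst 33342 were used; imaging was confocal.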

[22] = tested on: STAT4 mRNA; assay: qPCR in hRECs; assay type: cell-based, human; conditions: high glucose, 1 μM, n = 5, Fig. 4A
How it was run: (§5)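 hRECs (passages 5–6) cultured 120 h in high-glucose (25 mM) medium with 1 μM test compound, alongside low-glucose and mannitol osmotic controls. Total RNA extracted and measured by qPCR: STAT4 mRNA normalised to GAPDH; hsa-miR-223-3p against a cel-miR-39-3p spike-in control. n = 5; mean ± SD; one-way ANOVA with LSD test.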

[23] = tested on: STAT4; assay: Western blot in hRECs; assay type: cell-based, human; conditions: high glucose (increased by HG), 1 μM, n = 3; Fig. 4D, E
How it was run: as §4

[24] = tested on: hRECs; assay: Wound healing assay; assay type: cell-based, human; conditions: high glucose, 1 μM, 24 h, n = 5; Fig. 3B, C
How it was run: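 Wound-healing kit assay on hRECs (passages 5–6) in high-glucose (25 mM) phenol red-free DMEM containing 1 μM test compound. Low glucose (5.5 mM) and mannitol (20 mM) osmotic controls included. Closure followed over 24 h; n = 5; mean ± SD, one-way ANOVA with LSD post hoc test.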

[25] = tested on: hRECs; assay: CCK-8 proliferation assay; assay type: cell-based, human; conditions: 1 μM, 5 days
How it was run: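 hRECs (passages 5–6; 3000 cells/mL) were grown in 25 mM glucose medium with 1 μM test peptide or TTR homotetramer, with 5.5 mM glucose and mannitol osmotic controls. Proliferation was read by CCK-8 after 5 days of culture; n = 5.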

[26] = tested on: hRECs; conditions: high-glucose environment; ref [33], [34]; cited from earlier work
[27] = tested on: hRECs; assay: Apoptosis; assay type: cell-based, human; conditions: Annexin V flow cytometry; hyperglycemia; Fig. S7
How it was run: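 hRECs (passages 5–6) were seeded at 3000 cells/mL and grown 120 h in low-glucose (5.5 mM), high-glucose (25 mM) or low-glucose + 20 mM mannitol (osmotic control) medium. TTR homotetramer (1 μM) or test peptide (1 μM) was added to the high-glucose medium. Apoptosis was measured by FITC Annexin V staining and flow cytometry.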

[28] = tested on: FBXW7 mRNA; assay: qPCR in hRECs; assay type: cell-based, human; conditions: high glucose, 1 μM, n = 5, Fig. 4C
How it was run: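 Total RNA came from hRECs grown 120 h in low-glucose, 25 mM high-glucose or mannitol control medium, with 1 μM test peptide or TTR homotetramer in high glucose. FBXW7 mRNA was quantified by qPCR with GAPDH as reference.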

[29] = tested on: Notch 1; assay: Western blot in hRECs; assay type: cell-based, human; conditions: high glucose (increased by HG), 1 μM, n = 3; Fig. 4D, G
How it was run: as §4

[30] = tested on: p-mTOR; assay: Western blot in hRECs; assay type: cell-based, human; conditions: high glucose (increased by HG), 1 μM, n = 3; Fig. 4D, I
How it was run: as §4

[31] = tested on: hsa-miR-223-3p; assay: qPCR in hRECs; assay type: cell-based, human; conditions: high glucose, 1 μM, n = 5, Fig. 4B
How it was run: as §5

[32] = tested on: p-AKT; assay: Western blot in hRECs; assay type: cell-based, human; conditions: high glucose (increased by HG), 1 μM, n = 3; Fig. 4D, H
How it was run: as §4

TTR overexpression: Rat TTR (GenBank: AAH86946.1) cloned into the pAAV-MCS vector and packaged in AAV9, intravitreal
HIF-1α level (western blot) [1]: neither THIP-4 administration nor elevated TTR expression affected the levels
p-mTOR protein level [2]: significantly reversed
VEGFA level (western blot) [3]: neither THIP-4 administration nor elevated TTR expression affected the levels
VEGFA level (IHC) [4]: neither THIP-4 administration nor TTR overexpression affected the levels
p-AKT protein level [5]: significantly reversed
STAT4 protein level [6]: significantly reversed
fibronectin positivity ratio [7]: lower
PCNA positivity ratio [8]: lower
p-STAT4 protein level [9]: significantly reversed
HIF-1α level (IHC) [10]: neither THIP-4 administration nor TTR overexpression affected the levels
FBXW7 protein level [11]: significantly reversed
rno-miR-223-3p expression [12]: reversed
Notch 1 protein level [13]: significantly reversed

transthyretin [TTR]
ALT activity ([14]; Fig. S12D): could not be affected by TTR or THIP-4
AST activity ([14]; Fig. S12E): could not be affected by TTR or THIP-4
ALP activity ([14]; Fig. S12F): could not be affected by TTR or THIP-4
DNA synthesis (EdU) [15]: significantly reversed this trend
p-STAT4 protein level [16]: significantly reversed
level of hnRNPA2B1 [17]: could not affect the level of hnRNPA2B1
tube length (tube formation) [18]: reversed by TTR and the THIPs
VEGFA level [19]: neither the THIPs nor TTR could reverse this effect
FBXW7 protein level [20]: significantly reversed
cellular localization [21]: mainly accumulated in the nucleus and their signals overlapped with that of hnRNPA2B1
STAT4 expression level [22]: reversed in the presence of TTR or the THIPs
STAT4 protein level [23]: significantly reversed
wound healing [24]: significantly inhibited the accelerated hREC healing
proliferation (CCK-8), high glucose ([25]; high glucose (25 mM), n = 5, Fig. 2C): significantly abrogated
proliferation (CCK-8), low glucose ([25]; low glucose (5.5 mM), Fig. S6): neither TTR nor the THIPs inhibited hREC proliferation
neovascularization of hRECs [26]: inhibits the neovascularization of hRECs in a high-glucose environment
apoptosis [27]: not significantly influenced
FBXW7 expression level [28]: this trend was reversed
Notch 1 protein level [29]: significantly reversed
p-mTOR protein level [30]: significantly reversed
hsa-miR-223-3p expression level [31]: reversed in the presence of TTR or the THIPs
p-AKT protein level [32]: significantly reversed
